The text below walks through data of ChEMBL document CHEMBL1149177, “Meta-substituted aryl(thio)ethers as potent partial agonists (or antagonists) for the histamine H3 receptor lacking a nitrogen atom in the side chain” (J Med Chem, 2004).

SMILES strings stand for the structures. Some results are limits rather than exact numbers.

The subject of assay [1] is Mus musculus. Kind of assay: In vivo inhibition of brain N-methyl-histamine formation in mice when administered perorally in presence of oxalate salt. The assay is classed as functional. To be noted: po. Summed up:
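Male Swiss mice (18–22 g), groups of 6–12, given oxalate salt orally as solution or suspension in 1% methylcellulose. Cerebral cortex taken 90 min after dosing, homogenized in ice-cold 0.4 N perchloric acid. Nτ-methylhistamine measured by radioimmunoassay. Agonist maximal effect referenced to imetit 10 mg/kg; antagonist maximal effect referenced to thioperamide 10 mg/kg. ED50 given as free base.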

In assay [2] the target is Histamine H3 receptor (Rattus norvegicus) (UniProt Q9QYN8). Kind of assay: In vitro intrinsic activity against histamine H3 receptor using [3H]histamine as radioligand from rat cerebral cortex synaptosomes with respect to histamine; No detectable agonism. The assay is classed as functional, subcellular. To be noted: Brain. Summed up: (§1)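 Rat cerebral cortex synaptosomes preincubated 30 min at 37 °C with L-[3H]histidine to label histamine stores; K+-evoked depolarization-induced [3H]histamine release measured. Intrinsic activity taken as maximal inhibition by test substance relative to that from histamine (1 μM). Antagonism read as blockade of the histamine effect, expressed as Ki.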

For assay [3], the species on record is Mus musculus. Kind of assay: Intrinsic activity was determined inhibition of brain N-mehtylhistamine formation in mice relative to imetit. The assay is classed as functional. In outline: (§2)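 Oxalate salt given orally as solution or suspension in 1% methylcellulose to groups of 6–12 male Swiss mice (18–22 g); doses 0.15–30 mg/kg. Cerebral cortex taken 90 min later, homogenized in ice-cold 0.4 N perchloric acid, Nτ-methylhistamine measured by radioimmunoassay. Agonist maxima referenced to imetit 10 mg/kg; antagonist maxima to thioperamide 10 mg/kg; ED50 as free base.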

The target in the next assay is Histamine H3 receptor (Rattus norvegicus, UniProt Q9QYN8). Kind of assay: In vitro inhibitory activity against histamine H3 receptor using [3H]histamine as radioligand from rat cerebral cortex synaptosomes. The assay is classed as subcellular, Brain. Summed up: as §1
The target of assay [4] is Histamine H3 receptor (Cavia porcellus) (UniProt Q9JI35). Kind of assay: Tested for activity of compound against histamine H3 receptor in guinea pig ileum; Antagonist. The assay is classed as functional, tissue-based. To be noted: filed as antagonist.
For assay [5], the target named is Histamine H3 receptor (Homo sapiens) (UniProt Q9Y5N1). Kind of assay: Tested for activity against histamine H3 receptor; Weak antagonist. The assay is classed as functional. The note with it: filed as antagonist.
Assay [6] addresses Histamine H3 receptor (Cavia porcellus) (UniProt Q9JI35). Kind of assay: In vitro activity against histamine H3 receptor in guinea pig ileum; Antagonist. The assay is classed as functional, tissue-based. To be noted: filed as antagonist.
The target of assay [7] is Histamine H3 receptor (Rattus norvegicus) (UniProt Q9QYN8). Kind of assay: In vitro activity against histamine H3 receptor in rat synaptosomes; Partial agonist. The assay is classed as functional, subcellular. To be noted: Brain; filed as partial agonist. In outline: as §1
Assay [8] has as its target Histamine H3 receptor (Homo sapiens) (UniProt Q9Y5N1). Kind of assay: Tested in vivo for activity against histamine H3 receptor; Full agonist. The assay is classed as functional, organism-based. The note with it: filed as agonist. Summed up:
as §2

Assay [9] has as its target Histamine H3 receptor (Rattus norvegicus) (UniProt Q9QYN8). Kind of assay: In vitro intrinsic activity against histamine H3 receptor using [3H]histamine as radioligand from rat cerebral cortex synaptosomes with respect to histamine. The assay is classed as subcellular. To be noted: Brain. Summed up:
as §1

Another assay is filed under the species Cavia porcellus. Kind of assay: Tested for activity of compound against neurogenic contractions of guinea pig jejunum; Potent antagonist. The note with it: filed as antagonist. The assay is classed as functional.
Assay [10] addresses Histamine H3 receptor (Mus musculus) (UniProt P58406). Kind of assay: Activity against Histamine H3 receptor mediated inhibition of [3H]norepinephrine release from mouse brain; Partial agonist. The assay is classed as functional. The note with it: filed as partial agonist.
The target of assay [11] is Histamine H3 receptor (Homo sapiens) (UniProt Q9Y5N1). Kind of assay: Agonistic activity against histamine H3 receptor; Partial agonist. The assay is classed as functional. The note with it: filed as partial agonist.
Assay [12] deals with Histamine H3 receptor (Mus musculus) (UniProt P58406). Kind of assay: Tested for activity against histamine H3 receptor in vivo in mice; Weak agonist. The assay is classed as functional, organism-based. To be noted: filed as partial agonist. Summed up:
as §2

Assay [13] concerns Mus musculus. Kind of assay: In vivo Intrinsic activity inhibition of brain N-mehtylhistamine formation in mice relative to imetit; Antagonist. The assay is classed as functional. Summed up:
as §2

The species named for a further assay is Rattus norvegicus. Kind of assay: In vitro effective concentration of compound required to reduce histamine release from rat synaptosomes. To be noted: Brain. The assay is classed as functional. In outline:
as §1

Histamine H3 receptor (Mus musculus), sequence (P58406 whole entry): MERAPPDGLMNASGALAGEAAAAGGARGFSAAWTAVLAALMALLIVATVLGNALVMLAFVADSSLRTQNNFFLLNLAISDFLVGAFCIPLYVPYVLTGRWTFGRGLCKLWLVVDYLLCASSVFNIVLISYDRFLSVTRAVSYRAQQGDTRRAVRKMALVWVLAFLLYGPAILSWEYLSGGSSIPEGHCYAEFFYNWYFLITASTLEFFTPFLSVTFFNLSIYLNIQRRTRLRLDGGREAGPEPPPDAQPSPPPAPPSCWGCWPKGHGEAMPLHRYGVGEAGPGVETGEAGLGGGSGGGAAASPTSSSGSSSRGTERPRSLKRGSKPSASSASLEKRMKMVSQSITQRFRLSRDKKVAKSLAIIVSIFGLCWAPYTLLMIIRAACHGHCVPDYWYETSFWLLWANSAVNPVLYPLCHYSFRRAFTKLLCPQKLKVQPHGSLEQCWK
Histamine H3 receptor (Cavia porcellus), sequence (Q9JI35 whole entry): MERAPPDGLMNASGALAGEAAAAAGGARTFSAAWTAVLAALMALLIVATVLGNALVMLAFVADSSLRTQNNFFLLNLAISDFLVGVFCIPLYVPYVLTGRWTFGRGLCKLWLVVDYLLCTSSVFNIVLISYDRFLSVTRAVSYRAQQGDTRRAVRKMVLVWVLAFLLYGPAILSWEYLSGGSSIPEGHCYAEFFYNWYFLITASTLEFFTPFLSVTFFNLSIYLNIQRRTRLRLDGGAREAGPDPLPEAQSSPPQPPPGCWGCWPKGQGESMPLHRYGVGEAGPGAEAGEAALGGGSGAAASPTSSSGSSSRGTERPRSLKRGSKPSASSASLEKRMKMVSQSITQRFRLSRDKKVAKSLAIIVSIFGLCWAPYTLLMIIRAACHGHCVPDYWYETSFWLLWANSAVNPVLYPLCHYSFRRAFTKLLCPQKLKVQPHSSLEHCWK
Histamine H3 receptor (Rattus norvegicus), sequence (Q9QYN8 whole entry): as the sequence (P58406 whole entry) above, with A15T, T286A, G290A, H387R, V389I counted along it
Histamine H3 receptor, sequence (Q9QYN8 whole entry): as the sequence (P58406 whole entry) above, with A15T, T286A, G290A, H387R, V389I counted along it
Histamine H3 receptor (Homo sapiens), sequence (Q9Y5N1 whole entry): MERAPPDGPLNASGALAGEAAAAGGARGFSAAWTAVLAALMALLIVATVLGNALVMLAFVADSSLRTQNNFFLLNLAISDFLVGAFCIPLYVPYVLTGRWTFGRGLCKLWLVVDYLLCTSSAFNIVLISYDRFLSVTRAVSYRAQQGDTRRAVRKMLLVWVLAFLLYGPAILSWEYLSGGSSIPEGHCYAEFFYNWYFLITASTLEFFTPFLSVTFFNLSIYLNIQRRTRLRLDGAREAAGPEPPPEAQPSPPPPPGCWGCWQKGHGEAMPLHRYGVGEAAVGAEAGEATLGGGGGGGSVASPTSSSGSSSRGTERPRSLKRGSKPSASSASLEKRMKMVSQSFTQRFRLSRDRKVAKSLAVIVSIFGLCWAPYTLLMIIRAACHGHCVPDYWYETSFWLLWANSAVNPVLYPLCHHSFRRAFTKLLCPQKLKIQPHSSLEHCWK

The ED50 is the dose that gives a 50% effect, or the effect in half of the subjects. As for `Brc1cccc(OCCCc2c[nH]cn2)c1`, the ED50 in the assay with Mus musculus [1] is above 10 mg/kg. For the same compound, the Intrinsic activity in assay [2] was below 0.1.

Regarding `FC(F)(F)c1ccc(OCCCc2c[nH]cn2)cc1`, the ED50 in the assay on Mus musculus [1] came to 0.6 mg/kg. This compound also came in with an Intrinsic activity in the assay filed under Mus musculus [3] of 0.

What is called Ki is a measure of affinity in units of concentration, obtained from inhibition or displacement. Lower therefore signals a stronger hold on the target. Consider `FC(F)(F)c1cc(OCCCc2c[nH]cn2)cc(C(F)(F)F)c1`, for which the ED50 with Mus musculus [1] was determined as 4.8 mg/kg. Moreover, affinity on Histamine H3 receptor was put at a Ki of 116 nM. The Intrinsic activity in the assay listed under Mus musculus [3] is on record as 0.

As to `CC(C)NC(=O)OCCCc1c[nH]cn1`, the Activity entry in [4] was “Antagonist”; in [5], “Partial antagonist”.

With `CC(C)CCOCCCc1c[nH]cn1`, the Activity entry was “Antagonist” in assay [6], “Partial agonist” in assay [7] and “Agonist” in assay [8].

For `FC(F)(F)c1cccc(SCCCc2c[nH]cn2)c1`, in the assay on Mus musculus [1], the median effective dose (ED50) is above 10 mg/kg. This compound displayed a Ki on Histamine H3 receptor of 38 nM.

For `O=[N+]([O-])c1cccc(OCCCc2c[nH]cn2)c1`, the 50% effective dose (ED50) in the assay with Mus musculus [1] worked out at 1.1 mg/kg. The Intrinsic activity in assay [9] was found to be 0.1; in the assay listed under Mus musculus [3], 0.61.

`CC(C)c1cccc(OCCCc2c[nH]cn2)c1`: the ED50 in the assay with Mus musculus [1] amounted to 0.5 mg/kg. In addition, the Intrinsic activity in assay [9] was 0.3; in the assay listed under Mus musculus [3], 0.82.

As for `N#Cc1ccc(OCCCc2c[nH]cn2)cc1`, in the assay on Mus musculus [1], the ED50 was 0.54 mg/kg. This compound also gave an Intrinsic activity in the assay listed under Mus musculus [3] of 0.

For the compound `CC(C)(C)c1cccc(OCCCc2c[nH]cn2)c1`, the ED50 with Mus musculus [1] was 0.8 mg/kg. For the same compound, the values for the Intrinsic activity (in assay [9]; in the assay filed under Mus musculus [3]) were 0.28 and 0.78, respectively.

`CC(=O)c1cccc(OCCCc2cnc[nH]2)c1` returned an inhibitory constant (Ki) on Histamine H3 receptor of 20 nM.

Turning to `CC(C)(C)CNC(=O)OCCCc1c[nH]cn1`, in assay [4], the Activity entry was “Antagonist”.

`c1nc(CC2CCNCC2)c[nH]1`: the Activity entry was “Antagonist” in the assay listed under Cavia porcellus and “Partial agonist” in assay [10].

In the case of `N=C(N)SCCc1c[nH]cn1`, the Activity entry in the assay filed under Cavia porcellus was “Antagonist”; in assay [10], “Partial agonist”.

Turning to `N#Cc1cccc(OCCCc2cnc[nH]2)c1`, in the assay on Mus musculus [1], the ED50 is above 10 mg/kg. The affinity at Histamine H3 receptor corresponds to a Ki of 108 nM.

Consider `NCC[C@@H]1C[C@@H]1c1c[nH]cn1`, for which the Activity entry was “Antagonist” in the assay listed under Cavia porcellus and “Partial agonist” in [10].

For `FC(F)(F)c1cccc(CCCCc2c[nH]cn2)c1`, the median effective dose (ED50) with Mus musculus [1] was 6.5 mg/kg. The same compound showed a Ki on Histamine H3 receptor of 38 nM. The compound also registered an Intrinsic activity in the assay filed under Mus musculus [3] of 0.

On to `Cc1cccc(OCCCc2cnc[nH]2)c1`, for which the ED50 in the assay on Mus musculus [1] is above 10 mg/kg. The inhibition constant (Ki) at Histamine H3 receptor was found to be 37 nM.

Consider `CC(C)(C)CCOCCCc1c[nH]cn1`, for which the Activity result in [8] was “Agonist”.

With `Ic1ccc(COCCCc2c[nH]cn2)cc1`, the Activity result in assay [11] is “Partial agonist”.

`CC(C)(C)NC(=O)OCCCc1c[nH]cn1`: the Activity result was “Antagonist” in assay [4] and “Partial agonist” in [12].

For `CC(C)(C)c1cccc(OCCCc2cnc[nH]2)c1`, affinity at Histamine H3 receptor was put at a Ki of 22 nM.

As for `C[C@H]1NCC[C@@H]1c1c[nH]cn1`, the results for the Activity result (in the assay listed under Cavia porcellus; in [10]) were “Antagonist” and “Partial agonist”, respectively.

On to `N=C(N)CCCc1c[nH]cn1`, for which the Activity entry in the assay listed under Cavia porcellus was “Antagonist”; in [10] it was “Partial agonist”.

Turning to `FC(F)(F)c1ccccc1OCCCc1c[nH]cn1`, in the assay on Mus musculus [1], the ED50 was above 10 mg/kg. On Histamine H3 receptor, this compound returned a Ki of around 500 nM.

Take `FC(F)(F)c1cccc(OCCc2c[nH]cn2)c1`: the median effective dose (ED50) in the assay with Mus musculus [1] was below 10 mg/kg. In addition, the affinity at Histamine H3 receptor, expressed as Ki, was 18 nM. Moreover, in the assay with Mus musculus [13], the Intrinsic activity is 0.

Turning to `CCc1cccc(OCCCc2c[nH]cn2)c1`, the ED50 with Mus musculus [1] was around 1 mg/kg. Further, the Intrinsic activity in [9] is 0.2; in the assay listed under Mus musculus [3], 0.85.

Turning to `NCCCCCc1c[nH]cn1`, the Activity entry in the assay listed under Cavia porcellus was “Antagonist”; in assay [10] it was “Partial agonist”.

Regarding `FC(F)(F)c1cccc(SCCc2c[nH]cn2)c1`, the ED50 with Mus musculus [1] was 0.94 mg/kg. Besides, the Intrinsic activity in [9] turned out to be 0.4; in the assay filed under Mus musculus [3], 0.7.

As for `CC(C)c1cccc(OCCCc2cnc[nH]2)c1`, affinity at Histamine H3 receptor was put at a Ki of 29 nM.

As for `CC(=O)c1cccc(OCCCc2c[nH]cn2)c1`, the ED50 in the assay with Mus musculus [1] amounted to 0.4 mg/kg. In addition, the Intrinsic activity amounted to 0.15 in assay [9] and 0.9 in the assay listed under Mus musculus [3].

Regarding `c1ccc(OCCCc2c[nH]cn2)cc1`, the ED50 in the assay with Mus musculus [1] is above 10 mg/kg.

Consider `CC(NC(=O)OCCCc1c[nH]cn1)C(C)(C)C` (stereo not drawn), for which the Activity result in assay [4] is “Antagonist”.

For `FC(F)(F)c1cccc(OCCCCc2c[nH]cn2)c1`, in the assay filed under Mus musculus [3], the Intrinsic activity came to 0.7.

With `CC(C)CNC(=O)OCCCc1c[nH]cn1`, the Activity result in assay [4] is “Antagonist”.

Take `CCc1cccc(OCCCc2cnc[nH]2)c1`: at Histamine H3 receptor, the affinity, expressed as Ki, was 15 nM.

As for `C[C@@H](N)Cc1c[nH]cn1`, the Activity result was “Antagonist” in the assay listed under Cavia porcellus and “Partial agonist” in [10].

The EC50 is the concentration giving half of the maximal effect. A high value points to weaker potency. `FC(F)(F)c1cccc(OCCCc2c[nH]cn2)c1`: the 50% effective dose (ED50) in the assay with Mus musculus [1] is 0.6 mg/kg. On Histamine H3 receptor, this compound registered a Ki of 8.4 nM. The response in the assay filed under Rattus norvegicus was half-maximal at 98 nM (EC50). Moreover, the Intrinsic activity in the assay listed under Mus musculus [3] was 1; in assay [2], 0.4.

In turn, `O=[N+]([O-])c1cccc(OCCCc2cnc[nH]2)c1` had a Ki at Histamine H3 receptor of 9.4 nM.

In the case of `S=C(NC1CCCCC1)N1CCC(c2cnc[nH]2)CC1` [THIOPERAMIDE], in the assay with Mus musculus [1], the ED50 was determined as 1 mg/kg.

As to `NC[C@H]1CC[C@H](c2c[nH]cn2)O1`, the Activity entry in the assay listed under Cavia porcellus is “Antagonist”; in [10], “Partial agonist”.

As to `Brc1cccc(OCCCc2cnc[nH]2)c1`, the inhibition constant Ki at Histamine H3 receptor amounted to 19 nM. This counts as double-digit nanomolar.
